In ChEMBL document CHEMBL4371057, “Hydroxamic Acid Inhibitors Provide Cross-Species Inhibition of Plasmodium M1 and M17 Aminopeptidases” (J Med Chem, 2019):
Activity calls are given as the source filed them. The rule behind the calls is not given here.

Legend:
[1] = Cytotoxicity against HEK293 cells after 72 hrs by resazurin dye based assay; assay type: cell-based; conditions: human
In short: (§1)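 HEK293 cells kept in DMEM with 10% FBS. Exposed to compounds for 72 h at 37 °C, 5% CO2, using the same dilution scheme as the parasite assay (top 40 μM). Medium then replaced with 44 μM resazurin, and fluorescence (530/595 nm) read after 5–6 h.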

[2] = Growth inhibition of HEK293 cells at 10 uM after 72 hrs by resazurin dye based assay relative to control; assay type: cell-based; conditions: human, read-out: GI; in short: as §1
[3] = Growth inhibition of HEK293 cells at 40 uM after 72 hrs by resazurin dye based assay relative to control; assay type: cell-based; conditions: human, read-out: GI; in short: as §1
[4] = Selectivity index, ratio of CC50 for HEK293 cells to IC50 for Plasmodium falciparum 3D7; assay type: toxicity; conditions: human, read-out: Ratio CC50/IC50
Plasmodium falciparum [5] = experiment: Antimalarial activity against Plasmodium falciparum 3D7 after 72 hrs by DAPI staining-based confocal imaging analysis; assay type: functional, organism-based; conditions: 3D7, 72 h
In short: (§2)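 Exposed to a 16-point dose series (40 μM to 0.4 nM final, 0.4% DMSO) for 72 h at 37 °C in 90% N2/5% CO2/5% O2. DAPI-stained and imaged confocally. Two biological replicates, each with two technical repeats.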

Plasmodium falciparum [6] = experiment: Antimalarial activity against Plasmodium falciparum Dd2 after 72 hrs by DAPI staining-based confocal imaging analysis; assay type: functional, organism-based; in short: as §2
[7] = molecular target: T1, Matrilysin (Homo sapiens) (UniProt P09237); experiment: Inhibition of MMP7 (unknown origin) preincubated for 1 hr followed by (QF)-24 substrate addition measured at 1 min time interval for 1 hr by fluorescence assay
T1 sequence (whole entry): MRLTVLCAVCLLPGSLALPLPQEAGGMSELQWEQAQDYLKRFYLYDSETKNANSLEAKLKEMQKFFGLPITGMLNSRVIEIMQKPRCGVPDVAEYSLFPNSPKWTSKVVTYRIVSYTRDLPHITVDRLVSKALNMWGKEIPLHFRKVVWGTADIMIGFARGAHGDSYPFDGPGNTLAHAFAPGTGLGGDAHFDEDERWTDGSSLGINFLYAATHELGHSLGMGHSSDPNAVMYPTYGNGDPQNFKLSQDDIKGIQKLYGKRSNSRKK
In short: (§3)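 MMPs were activated with 1 mM 4-aminophenylmercuric acetate (50 mM HEPES, 150 mM NaCl, 5 mM CaCl2, pH 7.0, 1 h, rt). 1 μM QF24 was added at 37 °C and read at 320/405 nm every minute for 1 h. IC50 from a four-parameter Hill fit; three independent experiments.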

[8] = molecular target: Neutrophil collagenase (Homo sapiens) (UniProt P22894); experiment: Inhibition of MMP8 (unknown origin) preincubated for 1 hr followed by (QF)-24 substrate addition measured at 1 min time interval for 1 hr by fluorescence assay; in short: as §3
Chain of Neutrophil collagenase (Homo sapiens) (P22894 101-467 limits assumed): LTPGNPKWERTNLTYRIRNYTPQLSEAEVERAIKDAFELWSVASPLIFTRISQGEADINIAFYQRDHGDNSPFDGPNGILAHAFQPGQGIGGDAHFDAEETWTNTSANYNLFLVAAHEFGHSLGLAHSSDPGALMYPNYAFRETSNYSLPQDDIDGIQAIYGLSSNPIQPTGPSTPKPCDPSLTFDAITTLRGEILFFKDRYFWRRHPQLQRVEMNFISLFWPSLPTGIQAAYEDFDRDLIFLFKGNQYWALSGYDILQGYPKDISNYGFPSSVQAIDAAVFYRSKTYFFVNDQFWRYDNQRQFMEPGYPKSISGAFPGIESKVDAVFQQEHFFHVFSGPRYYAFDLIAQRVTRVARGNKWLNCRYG

[9] = Inhibition of Plasmodium falciparum C-terminal His6-tagged M1 aminopeptidase (195 to 1085 residues) expressed in Escherichia coli BL21(DE3) preincubated for 20 mins followed by L-leucine-7-amido-4-methylcoumarin addition by Morrison equation analysis
In short: (§4)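 Recombinant enzymes (Ni-NTA then size exclusion) were preincubated 20 min with inhibitor in 100 mM Tris-HCl pH 8.0, with 2 mM CoCl2 for Pf-M17 and 1 mM for Pv-M17. Leu-AMC substrate: 20 μM (Pf-M1), 40 μM (Pv-M1), 10 μM (both M17). Read at 37 °C, 355/460 nm, to steady-state velocity. Ki from a Morrison tight-binding fit; biological triplicate from three protein preparations.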

[10] = Inhibition of Plasmodium falciparum C-terminal His6-tagged M17 aminopeptidase (85 to 605 residues) expressed in Escherichia coli BL21(DE3) preincubated for 20 mins followed by L-leucine-7-amido-4-methylcoumarin addition by Morrison equation analysis; in short: as §4
[11] = Inhibition of Plasmodium vivax C-terminal His6-tagged M1 aminopeptidase (195 to 1097 residues) expressed in Escherichia coli BL21(DE3) preincubated for 20 mins followed by L-leucine-7-amido-4-methylcoumarin addition by Morrison equation analysis; in short: as §4
[12] = Inhibition of Plasmodium vivax C-terminal His6-tagged M17 aminopeptidase (203 to 621 residues) expressed in Escherichia coli BL21(DE3) preincubated for 20 mins followed by L-leucine-7-amido-4-methylcoumarin addition by Morrison equation analysis; in short: as §4
[13] = Selectivity ratio of Ki for Plasmodium falciparum C-terminal His6-tagged M1 aminopeptidase (195 to 1085 residues) expressed in Escherichia coli BL21(DE3) to Ki for Plasmodium vivax C-terminal His6-tagged M1 aminopeptidase (195 to 1097 residues) expressed in Escherichia coli BL21(DE3)
Plasmodium falciparum [14] = experiment: Reversible inhibition of Plasmodium falciparum C-terminal His6-tagged M17 aminopeptidase (85 to 605 residues) expressed in Escherichia coli BL21(DE3) assessed as enzyme activity recovery at 150 uM preincubated followed by compound washout for 5 hrs and subsequent L-leucine-7-amido-4-methylcoumarin substrate addition by fluorescence assay
In short: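 Pf-M17 (20 μM) was incubated overnight at 4 °C with 150 μM compound, 150 μM bestatin, 2 mM EDTA, or buffer (50 mM HEPES pH 8, 300 mM NaCl). It was then washed by repeated 10-fold concentration/dilution for up to 7 h, incubated 10 min in 1 mM MnCl2, 100 mM Tris pH 8.0, given 25 μM Leu-AMC (final), and fluorescence followed for 30 min.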

Plasmodium falciparum [15] = conditions: 2 mM
[16] = molecular target: Matrix metalloproteinase-9 (Homo sapiens, UniProt P14780); experiment: Inhibition of MMP9 (unknown origin) preincubated for 1 hr followed by (QF)-24 substrate addition measured at 1 min time interval for 1 hr by fluorescence assay
Chain of Matrix metalloproteinase-9 (P14780 whole entry): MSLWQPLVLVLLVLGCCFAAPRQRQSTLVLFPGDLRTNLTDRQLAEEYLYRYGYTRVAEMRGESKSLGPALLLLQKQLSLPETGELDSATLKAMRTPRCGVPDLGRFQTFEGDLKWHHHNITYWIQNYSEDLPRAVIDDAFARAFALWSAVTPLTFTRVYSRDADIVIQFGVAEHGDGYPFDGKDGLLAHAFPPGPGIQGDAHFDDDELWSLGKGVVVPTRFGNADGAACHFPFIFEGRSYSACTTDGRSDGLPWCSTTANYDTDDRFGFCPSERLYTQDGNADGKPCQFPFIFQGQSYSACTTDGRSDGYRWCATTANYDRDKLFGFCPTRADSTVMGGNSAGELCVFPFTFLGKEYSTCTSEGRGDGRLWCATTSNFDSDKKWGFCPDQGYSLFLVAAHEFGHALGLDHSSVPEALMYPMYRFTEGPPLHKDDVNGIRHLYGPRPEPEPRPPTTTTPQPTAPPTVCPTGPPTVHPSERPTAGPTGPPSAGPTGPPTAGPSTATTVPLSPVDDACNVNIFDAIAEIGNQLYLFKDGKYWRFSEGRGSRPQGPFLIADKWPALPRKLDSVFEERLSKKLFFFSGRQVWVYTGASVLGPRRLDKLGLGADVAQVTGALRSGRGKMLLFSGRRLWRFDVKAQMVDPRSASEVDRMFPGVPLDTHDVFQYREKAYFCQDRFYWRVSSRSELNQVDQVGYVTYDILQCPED

[17] = molecular target: 72 kDa type IV collagenase (Homo sapiens, UniProt P08253); experiment: Inhibition of MMP2 (unknown origin) preincubated for 1 hr followed by (QF)-24 substrate addition measured at 1 min time interval for 1 hr by fluorescence assay
Chain of 72 kDa type IV collagenase (P08253 whole entry): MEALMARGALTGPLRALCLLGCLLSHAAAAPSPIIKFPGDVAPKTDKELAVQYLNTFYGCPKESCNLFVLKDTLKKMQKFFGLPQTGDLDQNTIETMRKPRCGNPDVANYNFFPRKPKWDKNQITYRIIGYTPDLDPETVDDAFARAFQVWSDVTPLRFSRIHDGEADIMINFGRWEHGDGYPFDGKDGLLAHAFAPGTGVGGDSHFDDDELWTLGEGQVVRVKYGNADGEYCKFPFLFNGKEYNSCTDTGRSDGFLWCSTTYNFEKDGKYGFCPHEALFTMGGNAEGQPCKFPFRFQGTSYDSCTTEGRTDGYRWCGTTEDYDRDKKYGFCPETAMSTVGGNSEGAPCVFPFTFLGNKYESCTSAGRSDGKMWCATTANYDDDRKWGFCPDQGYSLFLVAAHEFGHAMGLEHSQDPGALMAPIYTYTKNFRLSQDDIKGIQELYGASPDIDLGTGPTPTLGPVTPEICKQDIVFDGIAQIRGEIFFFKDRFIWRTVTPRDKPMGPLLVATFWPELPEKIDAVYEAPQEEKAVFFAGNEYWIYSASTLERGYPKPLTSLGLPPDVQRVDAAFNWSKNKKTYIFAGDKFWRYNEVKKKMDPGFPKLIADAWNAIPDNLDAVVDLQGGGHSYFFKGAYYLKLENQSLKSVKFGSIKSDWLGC

[18] = Plasmodium falciparum, Dd2, 72 h, read-out: IC50

SMILES | inhibition at 72 h, 10 µM [2] | inhibition at 72 h, 40 µM [3] | IC50 (Plasmodium falciparum [5]) | IC50 (Plasmodium falciparum [6]; [18]) | Ki [9] | Ki [10] | Ki [11] | Ki [12] | Ratio Ki [13] | further results
COc1ccc(C[C@H](N)C(=O)N[C@H]2[C@@H](O)[C@H](n3cnc4c(N(C)C)ncnc43)O[C@@H]2CO)cc1 [PUROMYCIN] | 105% | 105% | 111 nM | 107 nM | – | – | – | – | – | CC50 at 72 h [1]: 500 nM; selectivity ratio [4]: 4.5
CNC(=O)[C@@H](NC(=O)[C@H](CC(C)C)[C@H](O)C(=O)NO)C(C)(C)C | – | – | – | – | – | – | – | – | – | inhibition [7]: Active; inhibition [8]: Active
O=C(NO)[C@@H](NC(=O)[C@@H](F)C(F)(F)F)c1ccc(-c2cc(F)c(F)c(F)c2)cc1 (racemic) | – | – | – | – | 1490 nM | 2190 nM | 211 nM | 1240 nM | 10 | –
O=C(NC(C(=O)NO)c1ccc(-c2cc(F)c(F)c(F)c2)cc1)C1CCC1 (configuration not stated) | 6% | 48.2% | 126 nM | 120 nM | 236 nM | 185 nM | 29.8 nM | 371 nM | 10 | selectivity ratio [4]: ≥ 158
O=C(CC1CCCC1)NC(C(=O)NO)c1ccc(-c2cc(F)c(F)c(F)c2)cc1 (configuration not stated) | 3.1% | -1% | 168 nM | 125 nM | 216 nM | 138 nM | 7.58 nM | 211 nM | 28.5 | –
CC(C)C[C@H](NC(=O)[C@@H](O)[C@H](N)Cc1ccccc1)C(=O)O | – | – | – | – | – | – | – | – | – | inhibition (Plasmodium falciparum [14]): Active
O=C(CC1CCCCC1)NC(C(=O)NO)c1ccc(-c2cc(F)c(F)c(F)c2)cc1 (configuration not stated) | – | – | – | – | 812 nM | 288 nM | 13.2 nM | 148 nM | 10 | –
C[C@H]1[C@H](OC(=O)CCC(=O)O)O[C@@H]2O[C@@]3(C)CC[C@H]4[C@H](C)CC[C@@H]1[C@@]24OO3 [ARTESUNATE] | 42.3% | – | 1.6 nM | 1 nM | – | – | – | – | – | –
O=C(NC(C(=O)NO)c1ccc(-c2cc(F)c(F)c(F)c2)cc1)C1CCCCC1 (configuration not stated) | – | – | – | – | 818 nM | 195 nM | 37.6 nM | 178 nM | 10 | –
CC(C)C(=O)NC(C(=O)NO)c1ccc(-c2cc(F)c(F)c(F)c2)cc1 (configuration not stated) | – | – | – | – | 417 nM | 426 nM | 38.9 nM | 325 nM | 10 | –
O=C(NO)C(NC(=O)C(F)(F)C(F)(F)F)c1ccc(-c2cc(F)c(F)c(F)c2)cc1 (configuration not stated) | – | – | – | – | 815 nM | 200 nM | 90 nM | 97.5 nM | 10 | –
O=C(CC1CC2CCC1C2)NC(C(=O)NO)c1ccc(-c2cc(F)c(F)c(F)c2)cc1 (configuration not stated) | 0.6% | 19.7% | 220 nM | 120 nM | 136 nM | 127 nM | 12.7 nM | 93.1 nM | 10 | –
CCC(=O)NC(C(=O)NO)c1ccc(-c2cc(F)c(F)c(F)c2)cc1 (configuration not stated) | – | – | – | – | 913 nM | 158 nM | 66.3 nM | 108 nM | 10 | –
O=C(CC1CC1)NC(C(=O)NO)c1ccc(-c2cc(F)c(F)c(F)c2)cc1 (configuration not stated) | 6.4% | 37.6% | 136 nM | 109 nM | 202 nM | 270 nM | 17.9 nM | 303 nM | 10 | –
O=C(CC1CCC1)NC(C(=O)NO)c1ccc(-c2cc(F)c(F)c(F)c2)cc1 (configuration not stated) | 6.3% | 5.6% | 55.4 nM | 29.2 nM | 177 nM | 306 nM | 2.85 nM | 75.6 nM | 62.1 | –
CC(C)(C)C(=O)NC(C(=O)NO)c1ccc(-c2cc(F)c(F)c(F)c2)cc1 (configuration not stated) | 1.1% | 80.7% | 83.1 nM | 81.7 nM | 331 nM | 147 nM | 14.1 nM | 74.8 nM | 10 | CC50 at 72 h [1]: ≥ 20000 nM; selectivity ratio [4]: ≥ 241
O=C(NC(C(=O)NO)c1ccc(-c2cc(F)c(F)c(F)c2)cc1)C1CCOCC1 (configuration not stated) | – | – | – | – | 431 nM | 290 nM | 159 nM | 494 nM | 10 | –
CCc1nc(N)nc(N)c1-c1ccc(Cl)cc1 [PYRIMETHAMINE] | 34.4% | 53.7% | 5.1 nM | – | – | – | – | – | – | CC50 at 72 h [1]: ≥ 20000 nM; selectivity ratio [4]: ≥ 1960; IC50 (Plasmodium falciparum [6]): Not Active
O=C(NC(C(=O)NO)c1ccc(-c2cc(F)c(F)c(F)c2)cc1)C1CC1 (configuration not stated) | – | – | – | – | 532 nM | 492 nM | 90.6 nM | 572 nM | 10 | –
O=C(O)CN(CCN(CC(=O)O)CC(=O)O)CC(=O)O | – | – | – | – | – | – | – | – | – | inhibition (Plasmodium falciparum [15]): Active
O=C(NC(C(=O)NO)c1ccc(-c2cc(F)c(F)c(F)c2)cc1)C1CCCC1 (configuration not stated) | – | – | – | – | 285 nM | 300 nM | 13.1 nM | 336 nM | 10 | –
C[C@H]1[C@@H](O)O[C@@H]2O[C@@]3(C)CC[C@H]4[C@H](C)CC[C@@H]1[C@@]24OO3 [ARTENIMOL] | 31% | – | 0.5 nM | 0.4 nM | – | – | – | – | – | –
COc1ccc2nc3cc(Cl)ccc3c(Nc3cc(CN4CCCC4)c(O)c(CN4CCCC4)c3)c2n1 [PYRONARIDINE] | 102% | 95.6% | 7 nM | 7.9 nM | – | – | – | – | – | CC50 at 72 h [1]: 3550 nM; selectivity ratio [4]: 507
O=C(N[C@@H](C(=O)NO)c1ccc(-c2cc(F)c(F)c(F)c2)cc1)[C@@H](F)C(F)(F)F (racemic) | – | – | – | – | 257 nM | 814 nM | 11.2 nM | 382 nM | 10 | –
O=C(CC(F)(F)F)NC(C(=O)NO)c1ccc(-c2cc(F)c(F)c(F)c2)cc1 (configuration not stated) | – | – | – | – | 537 nM | 999 nM | 149 nM | 1050 nM | 10 | –
CCN(CC)CCCC(C)Nc1ccnc2cc(Cl)ccc12 (configuration not stated) [CHLOROQUINE] | 17.3% | 57% | – | – | – | – | – | – | – | CC50 at 72 h [1]: ≥ 20000 nM
CC(C)C[C@@H](C(=O)N[C@H](C(=O)OC1CCCC1)c1ccccc1)C(O)C(=O)NO (some centres not stated) | – | – | – | – | – | – | – | – | – | IC50 [16]: 1500 nM; IC50 [17]: 190 nM; inhibition [7]: Active; inhibition [8]: Active
